Assay results published in ChEMBL document CHEMBL3407457, “Microwave-assisted synthesis of certain pyrrolylpyridines, some derived ring systems and their evaluation as anticancer and antioxidant agents” (Eur J Med Chem, 2015).
The source made the active and inactive calls. The rule behind the calls is not given here.

Experiments:
[1] = (§1) Growth inhibition of human OVCAR4 cells at 10 uM after 48 hrs by sulforhodamine B assay; assay type: functional; conditions: OVCAR-4, 48 h, read-out: GI
Procedure, shortened: (§2)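 NCI-60 primary screen: cells given a single 10 µM dose under 48 h continuous exposure. Growth/viability estimated by sulforhodamine B protein assay. Reported as percent growth of treated cells (mean graph), expressed as percent growth inhibition.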

SK-MEL-5 = assay: Growth inhibition of human SK-MEL-5 cells at 10 uM after 48 hrs by sulforhodamine B assay; assay type: functional; conditions: for inhibition of growth at 10 µM: SK-MEL-5, 48 h, read-out: GI; procedure, shortened: as §2
CCRF-CEM = assay: Growth inhibition of human CCRF-CEM cells at 10 uM after 48 hrs by sulforhodamine B assay; assay type: functional; conditions: read-out: GI; procedure, shortened: as §2
[2] = Growth inhibition of human MOLT4 cells at 10 uM after 48 hrs by sulforhodamine B assay; assay type: functional; conditions: MOLT-4, 48 h, read-out: GI; procedure, shortened: as §2
T47D = assay: Growth inhibition of human T47D cells at 10 uM after 48 hrs by sulforhodamine B assay; assay type: functional; conditions: read-out: GI; procedure, shortened: as §2
SNB-75 = assay: Growth inhibition of human SNB75 cells at 10 uM after 48 hrs by sulforhodamine B assay; assay type: functional; conditions: for inhibition of growth at 10 µM: SNB-75, 48 h, read-out: GI; procedure, shortened: as §2
IGROV-1 = assay: Growth inhibition of human IGROV1 cells at 10 uM after 48 hrs by sulforhodamine B assay; assay type: functional; conditions: IGROV-1, 48 h, read-out: GI; procedure, shortened: as §2
[3] = Antioxidant activity assessed as DPPH radical scavenging activity at 10^-3 M incubated for 30 mins by spectrophotometry; assay type: physicochemical; conditions: 0.5 h, 1000 µM
Procedure, shortened: (§3)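 Compound at 10^-3 or 10^-4 M mixed with methanolic DPPH (0.1 mL of 1 mM stock; 3 mL total volume), shaken, kept in the dark 30 min at room temperature. Absorbance read at 517 nm. Scavenging (%) = (A_control − A_sample)/A_control × 100, where the control is DPPH in methanol alone. BHT served as reference antioxidant. Triplicate, mean ± SD of three independent experiments.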

[4] = Growth inhibition of human HCT15 cells at 10 uM after 48 hrs by sulforhodamine B assay; assay type: functional; conditions: HCT-15, 48 h, read-out: GI; procedure, shortened: as §2
U-251 = assay: Growth inhibition of human U251 cells at 10 uM after 48 hrs by sulforhodamine B assay; assay type: functional; conditions: for inhibition of growth at 10 µM: U-251, 48 h, read-out: GI; procedure, shortened: as §2
K562 = assay: Growth inhibition of human K562 cells at 10 uM after 48 hrs by sulforhodamine B assay; assay type: functional; conditions: for inhibition of growth at 10 µM: K562, 48 h, read-out: GI; procedure, shortened: as §2
[5] = (§4) Growth inhibition of human HCT116 cells at 10 uM after 48 hrs by sulforhodamine B assay; assay type: functional; conditions: HCT-116, 48 h, read-out: GI; procedure, shortened: as §2
[6] = (§5) Growth inhibition of human Hs 578T cells at 10 uM after 48 hrs by sulforhodamine B assay; assay type: functional; conditions: read-out: GI; procedure, shortened: as §2
[7] = Growth inhibition of human UACC62 cells at 10 uM after 48 hrs by sulforhodamine B assay; assay type: functional; conditions: UACC-62, 48 h, read-out: GI; procedure, shortened: as §2
NCI-H522 = assay: Growth inhibition of human NCI-H522 cells at 10 uM after 48 hrs by sulforhodamine B assay; assay type: functional; conditions: for inhibition of growth at 10 µM: NCI-H522, 48 h, read-out: GI; procedure, shortened: as §2
[8] = (§6) Growth inhibition of human LOXIMVI cells at 10 uM after 48 hrs by sulforhodamine B assay; assay type: functional; conditions: LOX IMVI, read-out: GI; procedure, shortened: as §2
[9] = Growth inhibition of human HOP92 cells at 10 uM after 48 hrs by sulforhodamine B assay; assay type: functional; conditions: HOP-92, 48 h, read-out: GI; procedure, shortened: as §2
[10] = (§7) Growth inhibition of human UO31 cells at 10 uM after 48 hrs by sulforhodamine B assay; assay type: functional; conditions: UO-31, 48 h, read-out: GI; procedure, shortened: as §2
[11] = (§8) Growth inhibition of human PC3 cells at 10 uM after 48 hrs by sulforhodamine B assay; assay type: functional; conditions: PC-3, 48 h, read-out: GI; procedure, shortened: as §2
CAKI-1 = assay: Growth inhibition of human CAKI-1 cells at 10 uM after 48 hrs by sulforhodamine B assay; assay type: functional; conditions: for inhibition of growth at 10 µM: CAKI-1, 48 h, read-out: GI; procedure, shortened: as §2
MDA-MB-468 = assay: Growth inhibition of human MDA-MB-468 cells at 10 uM after 48 hrs by sulforhodamine B assay; assay type: functional; conditions: for inhibition of growth at 10 µM: MDA-MB-468, 48 h, read-out: GI; procedure, shortened: as §2
[12] = Growth inhibition of human RPMI8226 cells at 10 uM after 48 hrs by sulforhodamine B assay; assay type: functional; conditions: RPMI-8226, 48 h, read-out: GI; procedure, shortened: as §2
A498 = assay: Growth inhibition of human A498 cells at 10 uM after 48 hrs by sulforhodamine B assay; assay type: functional; conditions: A498, 48 h, read-out: GI; procedure, shortened: as §2
HL-60(TB) = assay: Growth inhibition of human HL-60(TB) cells at 10 uM after 48 hrs by sulforhodamine B assay; assay type: functional; conditions: for inhibition of growth at 10 µM: HL-60, 48 h, read-out: GI
Procedure, shortened: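 NCI-60 one-dose primary screen, HL-60(TB) within the leukemia subpanel. Single 10 µM concentration, 48 h continuous exposure. Growth estimated by sulforhodamine B protein assay. Percent growth of treated cells expressed as percentage growth inhibition (GI%).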

[13] = (§9) Growth inhibition of human EKVX cells at 10 uM after 48 hrs by sulforhodamine B assay; assay type: functional; conditions: read-out: GI; procedure, shortened: as §2
[14] = Antioxidant activity assessed as DPPH radical scavenging activity at 10^-4 M incubated for 30 mins by spectrophotometry; assay type: physicochemical; conditions: 0.5 h, 100 µM; procedure, shortened: as §3
ACHN = assay: Growth inhibition of human ACHN cells at 10 uM after 48 hrs by sulforhodamine B assay; assay type: functional; conditions: for inhibition of growth at 10 µM: read-out: GI; procedure, shortened: as §2
Hs-578T = assay: as §5; assay type: functional; procedure, shortened: as §2
OVCAR-4 = assay: as §1; assay type: functional; procedure, shortened: as §2
LOX IMVI = assay: as §6; assay type: functional; procedure, shortened: as §2
HCT-116 = assay: as §4; assay type: functional; procedure, shortened: as §2
UO-31 = assay: as §7; assay type: functional; procedure, shortened: as §2
EKVX = assay: as §9; assay type: functional; procedure, shortened: as §2
PC-3 = assay: as §8; assay type: functional; procedure, shortened: as §2

| Compound | inhibition of growth at 10 µM [1] [%] | inhibition of growth at 10 µM (SK-MEL-5) [%] | inhibition of growth at 10 µM (CCRF-CEM) [%] | inhibition of growth at 10 µM [2] [%] | inhibition of growth at 10 µM (T47D) [%] | inhibition of growth at 10 µM (SNB-75) [%] | inhibition of growth at 10 µM (IGROV-1) [%] | inhibition of growth at 10 µM [4] [%] | inhibition of growth at 10 µM (K562) [%] | inhibition of growth at 10 µM [5] [%] | inhibition of growth at 10 µM [7] [%] | inhibition of growth at 10 µM (NCI-H522) [%] | inhibition of growth at 10 µM [9] [%] | inhibition of growth at 10 µM [10] [%] | inhibition of growth at 10 µM [11] [%] | inhibition of growth at 10 µM [12] [%] | inhibition of growth at 10 µM (A498) [%] | inhibition of growth at 10 µM (HL-60(TB)) [%] | inhibition of growth at 10 µM [13] [%] | inhibition of growth at 10 µM (ACHN) [%] | other results |
| --- | --- | --- | --- | --- | --- | --- | --- | --- | --- | --- | --- | --- | --- | --- | --- | --- | --- | --- | --- | --- | --- |
| CCSc1nc(N)c2c(-c3cccn3C)c3c(nc2n1)C(C)CCC3 (stereo unspecified) | 23.4 | 13.1 | 21.6 | 42.3 | 54.2 | 21.4 | 35.3 | 10.8 | 37.4 | 35.3 | 24.1 | 33.8 | 28.7 | 45.8 | 57.1 | 68.5 | 26.5 | 25.8 | 34.1 | 11.9 | inhibition (INH) [3]: 28%; inhibition of growth at 10 µM (U-251): 16.7%; inhibition of growth at 10 µM [6]: 15.2%; inhibition of growth at 10 µM [8]: 12.9%; inhibition of growth at 10 µM (CAKI-1): 21.7%; inhibition of growth at 10 µM (MDA-MB-468): 15.4%; inhibition (INH) [14]: 16% |
| CC1CCCc2c1nc(NC(=S)NC(=O)c1ccccc1)c(C#N)c2-c1cccn1C (stereo unspecified) | 27.6 | 12.8 | 27.5 | 31.4 | 40.6 | 31.9 | 38.8 | 20.1 | 33.5 | 19.5 | 24.7 | 22.4 | 32 | 51.4 | 28.4 | 36.7 | 22.6 | 35.9 | 14.2 | 31.4 | inhibition (INH) [3]: 23%; inhibition of growth at 10 µM (U-251): 15.8%; inhibition of growth at 10 µM [6]: 38.1%; inhibition of growth at 10 µM [8]: 29.6%; inhibition of growth at 10 µM (CAKI-1): 31.9%; inhibition of growth at 10 µM (MDA-MB-468): 32.7%; inhibition (INH) [14]: 11% |
| CC1CCCc2c1nc1[nH]c(=S)nc(N)c1c2-c1cccn1C (stereo unspecified) | 13.8 | 18.4 | 26.7 | 32.6 | 40.1 | 17.5 | 34.4 | 13.4 | 29.6 | 22.6 | 23.5 | 29.7 | 36.4 | 34.7 | 19.8 | 51.9 | 41.3 | 33.2 | 18.9 | 15.2 | inhibition (INH) [3]: 26%; inhibition of growth at 10 µM (U-251): 21.4%; growth inhibition (GI) (Hs-578T): inactive; inhibition of growth at 10 µM [8]: 10.7%; growth inhibition (GI) (CAKI-1): inactive; growth inhibition (GI) (MDA-MB-468): inactive; inhibition (INH) [14]: 14% |
| CC1CCCc2c1nc1ncn(N)c(=N)c1c2-c1cccn1C (stereo unspecified) | – | 10.5 | 30.1 | 29.2 | 17.5 | 10.7 | 12.4 | 13.4 | 18.3 | 11.7 | 16.9 | 10.4 | 11.3 | 7.3 | 20.4 | 38.6 | 14.6 | 11.6 | 16.2 | – | growth inhibition (GI) (OVCAR-4): inactive; growth inhibition (GI) (U-251): inactive; inhibition of growth at 10 µM [6]: 10.7%; growth inhibition (GI) (LOX IMVI): inactive; growth inhibition (GI) (CAKI-1): inactive; growth inhibition (GI) (MDA-MB-468): inactive; growth inhibition (GI) (ACHN): inactive |
| CC1CCCc2c1nc1[nH]c(=S)n(-c3ccccc3)c(=N)c1c2-c1cccn1C (stereo unspecified) | – | 16.3 | 15.6 | 23.8 | 19.3 | – | 10.6 | 14.1 | 12.1 | – | 18.4 | 21.5 | 23.6 | – | 12.5 | 47.6 | 8.6 | – | – | 12.3 | growth inhibition (GI) (OVCAR-4): inactive; growth inhibition (GI) (SNB-75): inactive; growth inhibition (GI) (U-251): inactive; growth inhibition (GI) (HCT-116): inactive; growth inhibition (GI) (Hs-578T): inactive; growth inhibition (GI) (LOX IMVI): inactive; growth inhibition (GI) (UO-31): inactive; inhibition of growth at 10 µM (CAKI-1): 13.8%; inhibition of growth at 10 µM (MDA-MB-468): 11.4%; growth inhibition (GI) (HL-60(TB)): inactive; growth inhibition (GI) (EKVX): inactive |
| CC1CCCc2c1nc1ncn3ncnc3c1c2-c1cccn1C (stereo unspecified) | 6.1 | – | 10.3 | 20.4 | 11.8 | – | 7.9 | 6.3 | – | – | 8.3 | – | 10.1 | – | – | 12.2 | 5.7 | 8.5 | – | – | growth inhibition (GI) (SK-MEL-5): inactive; growth inhibition (GI) (SNB-75): inactive; growth inhibition (GI) (U-251): inactive; growth inhibition (GI) (K562): inactive; growth inhibition (GI) (HCT-116): inactive; growth inhibition (GI) (Hs-578T): inactive; growth inhibition (GI) (NCI-H522): inactive; growth inhibition (GI) (LOX IMVI): inactive; growth inhibition (GI) (UO-31): inactive; growth inhibition (GI) (PC-3): inactive; growth inhibition (GI) (CAKI-1): inactive; growth inhibition (GI) (MDA-MB-468): inactive; growth inhibition (GI) (EKVX): inactive; growth inhibition (GI) (ACHN): inactive |
